The list is not random: actives were taken first. Their share in the collection is about 2.3%.
MEKK3 PB1 HTS: raises or lowers MEK5 binding to the human MEKK3 PB1 domain; 1.4% of 290,000 active; bead-based flow cytometry, Alexa488-MEK5 binding to MEKK3; actives lie on both sides; 0 = blocked by unlabeled MEK5, 100 = vehicle; AID 1529; binding response (% of control), % at 10 µM; Q99759;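 active = binding response more than 3 SD above or below the average of its plate-row segment, actives on both sides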;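 also: Alexa488 bead fluorescence after subtracting the streptavidin-only scavenger bead signal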
MEKK2wt PB1 HTS: raises or lowers MEK5 binding to wildtype human MEKK2 PB1 domain; binding response (% of control), % at 10 µM; Q9Y2U5; AID 1531; 1.1% of 290,000 active; bead flow cytometry, Alexa488-MEK5 binding to MEKK2 WT; actives lie on both sides; in the data active = binding response below about 67% or above about 130%
ABCB1 block: human ABCB1 inhibition, ABCG2 as counter-screen; AID 1326; inhibition, % at 6.6 µM; CCRF-Adr cells, JC-1 efflux, flow cytometry; P08183; 0.067% of 190,000 active; in the data active = inhibition above about 40%;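 also: 0% = vehicle and 100% = reference inhibitor; higher value means more JC-1 retained so stronger ABCB1 efflux block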
ABCG2 inh: inhibitors of human ABCG2 transporter, ABCB1 counter-screen; inhibition, % at 6.6 µM; IgMXP3 cells, JC-1 efflux, flow cytometry; 0.1% of 190,000 active; Q9UNQ0;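 active = inhibition above 80%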;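 also: 0% = DMSO and 100% = nicardipine control wells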
Target sequence (Q9UNQ0 whole entry, looked up): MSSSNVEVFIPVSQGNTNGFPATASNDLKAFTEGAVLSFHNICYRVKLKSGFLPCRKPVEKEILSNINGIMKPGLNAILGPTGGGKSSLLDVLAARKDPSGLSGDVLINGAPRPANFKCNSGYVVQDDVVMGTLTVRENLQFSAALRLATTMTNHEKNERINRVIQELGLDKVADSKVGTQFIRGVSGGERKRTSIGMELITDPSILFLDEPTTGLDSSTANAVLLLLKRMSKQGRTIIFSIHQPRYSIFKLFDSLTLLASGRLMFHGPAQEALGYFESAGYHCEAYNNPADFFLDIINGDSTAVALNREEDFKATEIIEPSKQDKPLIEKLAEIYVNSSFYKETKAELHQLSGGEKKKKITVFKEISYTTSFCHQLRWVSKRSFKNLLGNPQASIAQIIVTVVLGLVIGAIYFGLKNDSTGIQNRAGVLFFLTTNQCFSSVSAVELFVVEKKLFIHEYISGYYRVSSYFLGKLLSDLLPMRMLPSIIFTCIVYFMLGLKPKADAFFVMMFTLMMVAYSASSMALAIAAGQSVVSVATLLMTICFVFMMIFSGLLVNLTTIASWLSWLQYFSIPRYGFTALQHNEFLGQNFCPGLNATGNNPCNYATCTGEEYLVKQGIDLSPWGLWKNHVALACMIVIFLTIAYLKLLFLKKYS
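Test system: IgMXP3 (ABCG2) plus far-red-tagged CCRF-Adr (ABCB1) cells / Amount: 3 million cells/mL in well / Reagent: JC-1 transporter substrate / Timing: 10 min compound exposure, 25 °C / Signal: flow cytometry, 530 nm JC-1 signal / Read-out: percent efflux inhibition, scaled nicardipine 100% to DMSO 0% / Benchmarks: nicardipine as high control, DMSO as low control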
MEKK2mut PB1 HTS: signal of MEK5 binding to mutant human MEKK2 PB1 domain. bead flow cytometry, Alexa488-MEK5 binding to MEKK2 mutant. percent response, % at 10 µM. 0.35% of 290,000 active; in the data active = percent response above about 24%, passing the limit was not always enough
MEKK2wt confirm: raises or lowers MEK5 binding to wildtype human MEKK2, retest. shares compounds with MEKK3 PB1 HTS. bead flow cytometry, Alexa488-MEK5 binding to MEKK2 WT; actives lie on both sides. binding response (% of control), % at 10 µM. 2.4% of 5,900 active. AID 1892; in the data active = binding response below about 16% or above about 210%; inactive = in between
MEKK2mut confirm: signal of MEK5 binding to mutant human MEKK2, retest; shares compounds with MEKK3 PB1 HTS; AID 1893; bead flow cytometry, Alexa488-MEK5 binding to MEKK2 mutant; 2% of 5,900 active; percent response, % at 10 µM; in the data active = percent response mostly above about 71%, no sharp cut-off; inactive = mostly below about 38%;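 also: higher means compound restores mutant binding toward wildtype level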
MEKK3-MEK5 inh: MEKK3-MEK5 PB1 inhibition, single concentration confirmation. shares compounds with MEKK3 PB1 HTS. bead flow cytometry, Alexa488-MEK5 binding to MEKK3; hits give low values. binding response (% of control), % at 10 µM. 1.8% of 5,900 active. AID 1894;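 active = binding response below 72% of control, or above a set upper limit, though filed actives all read lower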;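 also: 100% = DMSO only wells and 0% = binding blocked by excess unlabeled MEK5; lower values mean stronger disruption of MEK5 binding to MEKK3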
Active calls of the source: *; . = no result shown; [ ] = remark or other dose.

SMILES | MEKK3 PB1 HTS | MEKK2wt PB1 HTS | ABCB1 block | ABCG2 inh | MEKK2mut PB1 HTS | MEKK2wt confirm | MEKK2mut confirm | MEKK3-MEK5 inh
CCC(=O)c1ccc(OC)c(OC)c1 | 114 | 107 | 0 | 1 | 2 | . | . | .
CCOc1cccc(CNCCc2c(C)[nH]c3ccc(OC(F)(F)F)cc23)c1O | 104 | 150* | . | . | 19 | 177 | 48 | 104
Cc1nn(Cc2c(Cl)cccc2Cl)c(Cl)c1C(=O)O | 102 | -4.0* | 1 | 3 | 4 | . | . | .
NCCc1c[nH]c2ccccc12 | 92 | 138* | 0 | 0 | 11 | 113 | 9 | 103
N#CC(C#N)=NNc1ccc(-n2ccc(C(F)(F)F)n2)cc1 | 93 | 91 | . | . | -6 | . | . | .
c1ccc2c(CN3CCN(C4CCCCC4)CC3)c[nH]c2c1 | 114 | 168* | 1 | 5 | 44* | 167 | 50 | 105
COc1ccc(-c2cc(=NCCC(=O)O)c3cc(C)ccc3o2)cc1 | 101 | 98 | -1 | 6 | -9 | . | . | .
Cc1cc(C)c(Cn2c(C(=O)O)c(C=O)c3ccccc32)c(C)c1 | 99 | 99 | 1 | -1 | -11 | . | . | .
CCN(CC)C(=O)c1ccc(NC(=O)CN2CCc3cc(OC)c(OC)cc3C2)cc1 | 98 | 101 | . | . | 2 | . | . | .
Cc1[nH]c2ccc(OC(F)(F)F)cc2c1CCNCc1cccc([N+](=O)[O-])c1 | 108 | 148* | . | . | 25* | 170 | 45 | 104
CCOP(=O)(Cc1cc(C#N)oc1C)OCC | 103 | 108 | 2 | 3 | -1 | . | . | .
c1ccc2c(CN3CCCCCCC3)c[nH]c2c1 | . | . | 0 | 1 | . | . | . | .
NC(N)=N/N=C/c1cn(-c2ccccc2)nc1-c1cccs1 | 103 | 184* | 0 | 0 | 27 | . | . | .
CC(=O)c1c(O)n(-c2cccc(Cl)c2)c(=O)[nH]c1=O (tested in a mixture with another compound) | 128* | 108 | . | . | 27 | 104 | -4 | 103
COc1ccc(NC(=O)N2C[C@@H]3C[C@@H](C2)c2cccc(=O)n2C3)c(OC)c1 | 98 | 97 | . | . | -2 | . | . | .
Cc1ccc2c(c1)C(c1ccccc1)NCC(=O)N2 (centres undefined) | 74*[inhibitor] | 88 | 0 | 3 | -11 | 50 | -16 | 90
O=C1NC(=O)N(Cc2ccc(F)cc2)C(=O)/C1=C\c1ccc(N2CCCC2)cc1 | 93 | 18* | . | . | 10 | . | . | .
CN1CCN(c2cn[nH]c(=O)c2Cl)CC1 | 98 | 96 | 1 | 2 | -7 | . | . | .
CC(C)(C#CC(=O)O)OOC(c1ccccc1)(c1ccccc1)c1ccccc1 | 107 | 103 | . | . | 9 | . | . | .
Cc1nn(Cc2ccccc2Cl)c(C)c1C(=O)OCC(=O)NC1CCCC(C)C1C (centres undefined) | 141* | 104 | 3 | 5 | 1 | 103 | -1 | 101
Cc1ccccc1-n1c(C)nc2sccc2c1=O | 2.0*[inhibitor] | 3.0*[inhibitor] | 0 | 1 | -18 | 106 | 6 | 106
CC[C@H]1CC2CN3CCc4c([nH]c5cc(OC)ccc45)[C@](C(=O)OC)(C2)[C@H]13 | 101 | 103 | . | . | 3 | . | . | .
CCC(=NCC1CCCO1)c1c(O)n(-c2ccc(OC)cc2)c(=O)[nH]c1=O (centres undefined) | 99 | 100 | . | . | 1 | . | . | .
CCOC(=O)c1c(-n2c(C)cc(/C=C3/C(=O)NC(=O)N(CC)C3=O)c2C)sc2c1CCCC2 | 102 | 88 | . | . | 2 | . | . | .
Cn1c(CN2CCN(C(=O)COc3ccccc3)CC2)nc2cc([N+](=O)[O-])ccc21 | 152* | 106 | 2 | 38 | 0 | 98 | -2 | 102
SMILES | MEKK3 PB1 HTS | MEKK2wt PB1 HTS | ABCB1 block | ABCG2 inh | MEKK2mut PB1 HTS | MEKK2wt confirm | MEKK2mut confirm | MEKK3-MEK5 inh
Cc1ccsc1-c1nc(CSCC(=O)N2CCC3(CC2)OCCO3)c(C)o1 | 123* | 115 | 0 | 16 | 6 | 104 | 3 | 102
O=c1nc(/C=C/c2ccc(Cl)cc2Cl)cc(C(F)(F)F)[nH]1 | 103 | 102 | . | . | 6 | . | . | .
CN(C)c1ccc(/C=C/C=C/c2sc3ccccc3[n+]2C)cc1 | 98 | 4.0* | . | . | 8 | . | . | .
OC(c1ccccc1)(c1ccccc1)C1CCNCC1 | 101 | 136* | 0 | 1 | 9 | 105 | 7 | 101
COc1cccc(N2C(=O)NC(=O)/C(=C/c3ccc4c(c3)Cc3ccccc3-4)C2=O)c1 | 100 | 90 | 0 | -2 | -5 | . | . | .
O=C1NC(=O)[C@]2(Cc3ccccc3N3CCN(c4ccccc4)CC32)C(=O)N1Cc1ccccc1 (some centres undefined) | 107 | 103 | 1 | 1 | 0 | . | . | .
CC(=O)N1CC(=O)Nc2ccc(C)cc2C1c1ccccc1 (centres undefined) | 109 | 107 | . | . | 9 | . | . | .
c1ccc(C(OCCN2CCNCC2)c2ccccc2)cc1 | 98 | 104 | 0 | 1 | 2 | . | . | .
C#CCN(C)C(C)Cc1ccccc1 (centres undefined) | 69*[inhibitor] | 61*[inhibitor] | 0 | 2 | 3 | 99 | -6 | 100
O=C1NC(=O)C2(Cc3ccccc3N3CCCC32)C(=O)N1Cc1ccccc1 (centres undefined) | -2.0*[inhibitor] | -30*[inhibitor] | 0 | 1 | -30 | 100 | 0 | 102
Cc1ccc2c(c1)C1CN(C)CCC1N2C(=O)c1ccco1 (centres undefined) | 71*[inhibitor] | 83 | 0 | 1 | -15 | 107 | -4 | 100
Fc1ccc(CCNCc2cccc(Cl)c2)cc1 | 75*[inhibitor] | 93 | 1 | 2 | -7 | 111 | 18 | 105
Cc1cccc(-n2c(-c3cccs3)nc3ccccc3c2=O)c1 | 130* | 100 | 1 | 11 | 0 | 98 | -5 | 103
CC1(C)CC(CCNCc2ccc3c(c2)OCO3)(Cc2ccccc2)CCO1 (centres undefined) | 97 | 101 | 1 | 3 | -6 | . | . | .
Cc1[nH]c2ccc(OC(F)(F)F)cc2c1CCNCc1ccc(Cl)cc1 | 101 | 174* | . | . | 37* | 195 | 43 | 106
CN(C)CCNC(=O)c1cccn(Cc2cc(C(F)(F)F)cc(C(F)(F)F)c2)c1=O | 77 | 78 | 0 | -1 | -10 | . | . | .
OC(c1ccccc1)(c1ccccc1)C1CN2CCC1CC2 (centres undefined) | 92 | 83 | 0 | 1 | -11 | . | . | .
c1ccc2nc(OCCN3CC3)ccc2c1 | 108 | 181* | . | . | 32* | 135 | 15 | 103
C[n+]1c(-c2ccccc2)sc2ccccc21 | 104 | 106 | . | . | 2 | . | . | .

Bioassay records: PubChem, NMMLSC
